# High-throughput results (PubChem BioAssay)
# ABCG2 block = inhibitors of human ABCG2 transporter, ABCB1 counter-screen; Q9UNQ0; IgMXP3 cells, JC-1 efflux, flow cytometry; inhibition, % at 6.6 µM; 190,000 tested, 0.1% active; AID 1325;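 active means inhibition above 80%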;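 further: 0% = DMSO and 100% = nicardipine control wells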
# Target sequence (Q9UNQ0 whole entry, looked up): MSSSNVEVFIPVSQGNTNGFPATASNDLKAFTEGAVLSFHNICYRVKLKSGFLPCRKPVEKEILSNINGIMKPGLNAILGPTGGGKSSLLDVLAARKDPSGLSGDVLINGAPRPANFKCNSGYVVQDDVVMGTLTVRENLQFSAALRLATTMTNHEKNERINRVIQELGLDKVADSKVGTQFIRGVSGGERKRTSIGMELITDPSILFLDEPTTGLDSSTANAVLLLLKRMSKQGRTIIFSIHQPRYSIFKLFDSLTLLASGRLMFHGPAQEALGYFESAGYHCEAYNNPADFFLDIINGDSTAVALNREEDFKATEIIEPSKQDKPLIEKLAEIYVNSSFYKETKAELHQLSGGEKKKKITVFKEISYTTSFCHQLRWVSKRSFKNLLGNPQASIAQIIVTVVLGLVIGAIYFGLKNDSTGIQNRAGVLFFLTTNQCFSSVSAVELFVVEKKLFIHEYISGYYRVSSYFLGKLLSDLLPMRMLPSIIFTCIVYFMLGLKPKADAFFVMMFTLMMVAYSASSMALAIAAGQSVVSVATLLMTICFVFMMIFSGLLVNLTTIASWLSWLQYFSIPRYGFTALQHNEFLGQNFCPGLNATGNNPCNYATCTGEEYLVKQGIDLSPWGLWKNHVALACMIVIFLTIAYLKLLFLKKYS
#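 Incubation: cells with compound and JC-1, 10 min at 25 °C, rotating, no wash / Test system: IgMXP3 (ABCG2) plus far-red-tagged CCRF-Adr (ABCB1) cells / Compound dosing: one concentration, 6.6 µM final / Also added: JC-1 fluorescent substrate / Evaluation: efflux inhibition in percent versus controls / Detection: flow cytometry, 530 nm JC-1 signal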
# Lmaj promast = Leishmania major promastigote growth inhibition; Leishmania major promastigotes, resazurin fluorescence viability; inhibition, % at 10 µM; 200,000 tested, 9% active; AID 1063; in the data active means inhibition above about 50%;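 further: promastigotes grown with compound for 44 hours at 28 °C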
# WT yeast gro inh = growth inhibition of WT yeast, mitochondrial fusion screen; mitochondrial fusion phenotypic screen, WT strain; inhibition, % at 10 µM; AID 1362; 190,000 tested, 2.1% active; in the data active means inhibition above about 58%; tested in S. cerevisiae
# RAM network inh = blocks the yeast RAM network | S. cerevisiae dse1pr::URA3 reporter, 5-FOA growth OD615, 2 d; analog-sensitive cbk1-as2 kinase mutant strain | inhibition, % at 50 µM | 190,000 tested, 1.8% active | AID 868;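 active means inhibition above a set limit, 3 SD over mean compound inhibition, cut at about 8.4% in these data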;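 further: 0% = DMSO-only wells with no growth and 100% = 10 µM 1-NA-PP1 full growth; inhibition rescues growth on 5-FOA so higher OD means more RAM inhibition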
# ABCB1 block = blocks JC-1 efflux by human ABCB1 transporter. P08183. CCRF-Adr cells, flow cytometry. inhibition, % at 6.6 µM. 190,000 tested, 0.067% active; in the data active means inhibition above about 40%;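 further: 0% = vehicle and 100% = reference inhibitor; higher value means more JC-1 retained so stronger ABCB1 efflux block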
# Active calls of the source: *; / = not tested or not shown. The list is not random: actives were taken first. Their share in the collection is about 12%.
SMILES,ABCG2 block,Lmaj promast,WT yeast gro inh,RAM network inh,ABCB1 block
COC(=O)c1nn(-c2ccc(OC)cc2)c(=O)cc1O,1.0,-7.6,2.5,0.7,0.4
CCOC(=O)C1=C(N)Oc2c(oc(CO)cc2=O)C1c1ccccc1 (centres undefined),6.5,8.2,-5.5,0.8,0.6
CCN(CC)CCNC(=O)c1ccc(NC(=O)c2ccc(F)cc2F)cc1,0.6,6.0,1.1,1.2,1.0
COc1ccc(-c2nsc(SCC(=O)NCc3ccc4c(c3)OCO4)n2)cc1,10.7,98.8*,-2.0,6.5,0.2
O=C(c1cc2nc(-c3ccc(F)cc3)cc(C(F)(F)F)n2n1)N1CCCCC1c1cccnc1 (centres undefined),10.0,96.2*,8.0,0.0,4.5
CCOC(=O)c1cnc(N2CCN(C(=O)OCC)CC2)[nH]c1=O,1.6,-5.7,-2.7,0.3,0.4
CC1=Nc2ccccc2N=C(NC(=O)c2ccccc2)C1c1ccccc1 (centres undefined),13.8,54.4*,12.3,1.1,2.2
COc1cc(NC(=O)Cn2ncc(Cl)c(Cl)c2=O)c(C)cc1[N+](=O)[O-],3.0,89.4*,-2.4,0.4,1.7
O=C(Nc1nc(-c2ccc(S(=O)(=O)N3CCCCCC3)cc2)cs1)c1cccs1,-3.8,22.3,4.8,1.0,-2.7
COc1ccc(-n2nc([N+](=O)[O-])c(=NC3CCN(Cc4ccccc4)CC3)n2O)cc1,5.9,46.1,-10.3,2.0,1.9
COc1ccc(-n2nc([N+](=O)[O-])c(=NCCc3ccc(Cl)cc3)n2O)cc1,7.0,26.4,16.8,2.4,1.6
C=CCNC(=O)/C(C#N)=C/c1c(C)nn(-c2ccc(Cl)cc2)c1Cl,38.5,88.6*,13.5,5.3,0.6
Cn1c(C(=O)c2ccccc2[N+](=O)[O-])nc2ccccc21,0.3,9.3,-11.9,-0.1,0.1
CCOc1ccc(C(=O)C(CCC(CN(C)C)C(=O)c2ccc(OCC)cc2)CN(C)C)cc1 (centres undefined),2.5,100.5*,63.6*,-0.4,0.6
CC(=O)SCC(Cc1ccccc1)C(=O)NCC(=O)OCc1ccccc1 (centres undefined),2.4,/,14.1,/,/
Cc1cccc(NC(=S)NCc2ccc(F)cc2)c1,4.3,15.2,-1.7,-0.5,/
Cc1ccc(S(=O)(=O)Nc2ccccc2C(N)=O)cc1,0.6,-2.4,8.4,1.1,0.0
COc1ccc2nc(/C(C#N)=C\c3ccc(Oc4ccc([N+](=O)[O-])cn4)cc3)[nH]c2c1,-7.3,2.5,11.6,2.3,-0.6
CC(=O)c1cccc(NC(=S)NCCCCc2ccccc2)c1,29.7,-0.2,11.1,4.3,0.1
CCOc1cc(S(=O)(=O)NCc2ccccn2)ccc1Cl,-0.3,-1.8,1.7,0.6,-0.2
Cc1ccc2[nH]c(=O)c(CN(Cc3ccccc3Cl)C(=O)N3CCOCC3)cc2c1,1.0,2.9,17.3,0.0,0.6
C(=N\Nc1nc2ccccc2[nH]1)/C1CCCCC1,1.3,68.1*,-1.7,0.6,0.2
CCC/C=C(\CCC)C(NS(=O)(=O)c1ccc(C(F)(F)F)cc1)c1ccccc1 (centres undefined),2.7,21.2,54.6,11.3*,0.2
COc1ccc(C(O)P(=O)(OCC(C)C)OCC(C)C)c(OC)c1 (centres undefined),0.9,65.2*,3.4,1.9,0.4
O=C(N/N=C/C=C/c1ccccc1)c1n[nH]c2c1CCC2,0.0,5.6,20.4,6.8,-0.1
SMILES,ABCG2 block,Lmaj promast,WT yeast gro inh,RAM network inh,ABCB1 block
CCn1c(SCc2ccccc2)nnc1C1CCN(S(=O)(=O)c2ccc(OC)cc2)CC1,4.3,90.6*,-12.9,-1.3,1.4
Cn1c(C(=O)NCCN2CCCCCC2)cc2c(=O)n(C)c3ccccc3c21,1.8,69.7*,9.3,1.1,0.1
CCOc1nc(Nc2ccc(OC)cc2)nc(OCC)n1,6.6,36.2,18.9,0.8,0.6
COc1ccc(C2CC(c3cccc(Cl)c3)n3nc(N)nc3N2)cc1 (centres undefined),2.6,62.5*,11.9,1.6,0.2
[O-]/C(=C(\C(=S)Nc1ccc(SC(F)F)cc1)[n+]1ccccc1)c1ccc(Cl)cc1Cl,-1.8,83.6*,5.9,3.1,-0.2
Cc1cccc(-n2ncc3c(N(C)Cc4ccccc4)ncnc32)c1,/,/,70.4*,/,/
COc1ccc(-c2nnn(CC(=O)NCCc3c[nH]c4ccccc34)n2)cc1OC,1.6,46.0,-5.2,4.4,0.4
